Calls of active or inactive are those of the source. No cut-off for these calls is given here.
How the values were obtained:
[1] = Antiproliferative activity against human A375P cells after 24 hrs by MTT assay; format: functional
Outline: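 A375P cells grown in DMEM with 10% FBS and 1% penicillin/streptomycin at 37 °C, 5% CO₂. Harvested with trypsin-EDTA, seeded at 5×10³ cells/well and incubated 24 h before dosing with a 12-point, 3-fold serial dilution. Viability by MTT reduction, absorbance at 590 nm. IC50 derived by curve fitting.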

[2] = system: U-937; experiment: Antiproliferative activity against human U937 cells after 24 hrs by MTT assay; format: functional; details: U-937, 24 h
Outline: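 U937 cells kept in RPMI 1640 with 10% FBS, 1% penicillin/streptomycin and 25 mM HEPES (37 °C, 5% CO₂). Seeded at 5×10³ cells/well and held 24 h before exposure to 12 concentrations in 3-fold serial dilution. MTT reduction read at 570 nm. IC50 obtained by curve fitting.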

[3] = target: T1, Macrophage colony-stimulating factor 1 receptor (Homo sapiens, UniProt P07333); experiment: Inhibition of human FMS using myelin basic protein as substrate at 10 uM after 40 mins in presence of [gamma-33P]-ATP by liquid scintillation counting method
T1 sequence (P07333 whole entry): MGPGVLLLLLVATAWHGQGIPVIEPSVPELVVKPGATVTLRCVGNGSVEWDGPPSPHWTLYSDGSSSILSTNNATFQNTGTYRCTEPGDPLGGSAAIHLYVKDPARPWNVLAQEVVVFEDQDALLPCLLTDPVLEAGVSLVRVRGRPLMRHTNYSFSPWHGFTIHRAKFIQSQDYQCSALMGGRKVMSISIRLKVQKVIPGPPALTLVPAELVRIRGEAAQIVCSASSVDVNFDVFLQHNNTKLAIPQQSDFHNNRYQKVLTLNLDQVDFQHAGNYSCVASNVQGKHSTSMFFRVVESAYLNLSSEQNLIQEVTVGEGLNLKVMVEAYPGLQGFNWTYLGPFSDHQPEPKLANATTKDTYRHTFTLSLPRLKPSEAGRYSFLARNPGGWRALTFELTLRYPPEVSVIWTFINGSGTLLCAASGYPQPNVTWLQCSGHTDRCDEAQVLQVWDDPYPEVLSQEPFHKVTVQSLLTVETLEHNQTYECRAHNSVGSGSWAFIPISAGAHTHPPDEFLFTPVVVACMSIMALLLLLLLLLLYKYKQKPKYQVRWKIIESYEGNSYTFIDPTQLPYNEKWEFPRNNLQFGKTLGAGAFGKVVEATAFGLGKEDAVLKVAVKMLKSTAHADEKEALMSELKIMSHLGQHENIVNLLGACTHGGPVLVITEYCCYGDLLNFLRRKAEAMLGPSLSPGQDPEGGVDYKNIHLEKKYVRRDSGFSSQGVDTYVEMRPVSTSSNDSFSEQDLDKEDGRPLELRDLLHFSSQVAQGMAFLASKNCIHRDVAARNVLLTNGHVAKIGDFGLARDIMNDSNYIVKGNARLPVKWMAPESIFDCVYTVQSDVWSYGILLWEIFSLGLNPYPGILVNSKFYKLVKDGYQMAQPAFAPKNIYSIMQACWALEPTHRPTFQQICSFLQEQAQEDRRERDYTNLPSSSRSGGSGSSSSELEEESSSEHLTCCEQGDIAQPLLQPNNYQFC

[4] = target: T2, Receptor-type tyrosine-protein kinase FLT3 (Homo sapiens, UniProt P36888); experiment: Inhibition of FLT3 (unknown origin) after 40 mins in presence of [gamma-33P]-ATP by liquid scintillation counting method
T2 sequence (P36888 whole entry): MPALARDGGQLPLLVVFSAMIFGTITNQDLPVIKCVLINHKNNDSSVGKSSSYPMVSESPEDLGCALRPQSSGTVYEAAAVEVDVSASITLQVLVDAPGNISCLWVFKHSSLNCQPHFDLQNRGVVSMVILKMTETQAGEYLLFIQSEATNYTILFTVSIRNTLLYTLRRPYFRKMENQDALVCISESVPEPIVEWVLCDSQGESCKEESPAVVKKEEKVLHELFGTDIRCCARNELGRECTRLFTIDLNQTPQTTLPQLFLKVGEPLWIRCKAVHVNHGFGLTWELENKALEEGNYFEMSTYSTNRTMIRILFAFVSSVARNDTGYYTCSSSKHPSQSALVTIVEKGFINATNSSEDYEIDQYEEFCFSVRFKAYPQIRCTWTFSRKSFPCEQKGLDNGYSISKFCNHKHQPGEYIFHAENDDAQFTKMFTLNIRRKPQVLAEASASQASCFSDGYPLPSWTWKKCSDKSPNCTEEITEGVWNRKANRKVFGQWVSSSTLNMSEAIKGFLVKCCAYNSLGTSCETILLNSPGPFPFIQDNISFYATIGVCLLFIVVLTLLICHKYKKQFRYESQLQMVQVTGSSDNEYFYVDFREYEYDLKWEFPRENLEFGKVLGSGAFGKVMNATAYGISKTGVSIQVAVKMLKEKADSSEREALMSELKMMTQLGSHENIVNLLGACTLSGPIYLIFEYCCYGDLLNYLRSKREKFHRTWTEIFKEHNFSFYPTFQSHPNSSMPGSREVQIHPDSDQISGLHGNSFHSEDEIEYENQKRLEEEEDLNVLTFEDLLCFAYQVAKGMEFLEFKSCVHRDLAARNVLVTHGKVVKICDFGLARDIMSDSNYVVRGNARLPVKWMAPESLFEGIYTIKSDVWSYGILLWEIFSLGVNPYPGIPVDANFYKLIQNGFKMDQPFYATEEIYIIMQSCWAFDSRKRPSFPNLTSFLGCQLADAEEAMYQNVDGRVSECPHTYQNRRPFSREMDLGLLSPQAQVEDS

[5] = target: Receptor-type tyrosine-protein kinase FLT3 (Homo sapiens) (UniProt P36888); experiment: Inhibition of human FLT3 using EAIYAAPFAKKK peptide as substrate at 10 uM after 40 mins in presence of [gamma-33P]-ATP by liquid scintillation counting method
[6] = target: T3, Proto-oncogene tyrosine-protein kinase receptor Ret (Homo sapiens, UniProt P07949); experiment: Inhibition of RET (unknown origin) after 40 mins in presence of [gamma-33P]-ATP by liquid scintillation counting method
T3 sequence (P07949 whole entry): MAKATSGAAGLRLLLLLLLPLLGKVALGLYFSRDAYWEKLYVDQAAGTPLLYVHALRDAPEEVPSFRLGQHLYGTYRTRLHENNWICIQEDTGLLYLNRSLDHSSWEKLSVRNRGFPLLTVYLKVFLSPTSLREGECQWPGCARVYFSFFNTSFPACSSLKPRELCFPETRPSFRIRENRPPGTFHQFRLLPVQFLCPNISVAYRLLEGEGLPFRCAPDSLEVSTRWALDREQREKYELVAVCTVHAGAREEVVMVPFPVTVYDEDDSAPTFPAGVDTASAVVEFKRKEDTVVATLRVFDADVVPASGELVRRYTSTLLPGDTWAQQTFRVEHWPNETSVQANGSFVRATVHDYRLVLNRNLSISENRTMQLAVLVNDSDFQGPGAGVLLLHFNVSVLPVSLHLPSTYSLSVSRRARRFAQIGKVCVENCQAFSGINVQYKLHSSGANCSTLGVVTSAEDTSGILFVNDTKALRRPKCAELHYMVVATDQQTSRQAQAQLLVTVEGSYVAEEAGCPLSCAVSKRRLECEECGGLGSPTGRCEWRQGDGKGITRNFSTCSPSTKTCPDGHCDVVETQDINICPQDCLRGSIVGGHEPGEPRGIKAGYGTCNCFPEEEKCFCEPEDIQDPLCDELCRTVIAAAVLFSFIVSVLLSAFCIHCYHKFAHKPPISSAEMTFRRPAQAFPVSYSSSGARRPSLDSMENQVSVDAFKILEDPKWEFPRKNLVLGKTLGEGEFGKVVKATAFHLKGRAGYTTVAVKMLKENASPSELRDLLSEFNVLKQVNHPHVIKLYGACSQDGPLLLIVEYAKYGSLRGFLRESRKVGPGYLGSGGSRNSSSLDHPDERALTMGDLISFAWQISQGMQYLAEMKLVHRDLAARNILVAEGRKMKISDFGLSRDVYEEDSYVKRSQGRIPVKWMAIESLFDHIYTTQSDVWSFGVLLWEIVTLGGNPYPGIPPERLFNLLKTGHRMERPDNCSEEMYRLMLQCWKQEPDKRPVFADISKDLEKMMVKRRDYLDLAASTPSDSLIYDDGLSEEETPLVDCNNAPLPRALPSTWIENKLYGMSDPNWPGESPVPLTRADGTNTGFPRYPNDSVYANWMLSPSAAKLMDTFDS

[7] = target: T4, Platelet-derived growth factor receptor beta (Homo sapiens, UniProt P09619); experiment: Inhibition of PDGFRb (unknown origin) after 40 mins in presence of [gamma-33P]-ATP by liquid scintillation counting method
T4 sequence (P09619 whole entry): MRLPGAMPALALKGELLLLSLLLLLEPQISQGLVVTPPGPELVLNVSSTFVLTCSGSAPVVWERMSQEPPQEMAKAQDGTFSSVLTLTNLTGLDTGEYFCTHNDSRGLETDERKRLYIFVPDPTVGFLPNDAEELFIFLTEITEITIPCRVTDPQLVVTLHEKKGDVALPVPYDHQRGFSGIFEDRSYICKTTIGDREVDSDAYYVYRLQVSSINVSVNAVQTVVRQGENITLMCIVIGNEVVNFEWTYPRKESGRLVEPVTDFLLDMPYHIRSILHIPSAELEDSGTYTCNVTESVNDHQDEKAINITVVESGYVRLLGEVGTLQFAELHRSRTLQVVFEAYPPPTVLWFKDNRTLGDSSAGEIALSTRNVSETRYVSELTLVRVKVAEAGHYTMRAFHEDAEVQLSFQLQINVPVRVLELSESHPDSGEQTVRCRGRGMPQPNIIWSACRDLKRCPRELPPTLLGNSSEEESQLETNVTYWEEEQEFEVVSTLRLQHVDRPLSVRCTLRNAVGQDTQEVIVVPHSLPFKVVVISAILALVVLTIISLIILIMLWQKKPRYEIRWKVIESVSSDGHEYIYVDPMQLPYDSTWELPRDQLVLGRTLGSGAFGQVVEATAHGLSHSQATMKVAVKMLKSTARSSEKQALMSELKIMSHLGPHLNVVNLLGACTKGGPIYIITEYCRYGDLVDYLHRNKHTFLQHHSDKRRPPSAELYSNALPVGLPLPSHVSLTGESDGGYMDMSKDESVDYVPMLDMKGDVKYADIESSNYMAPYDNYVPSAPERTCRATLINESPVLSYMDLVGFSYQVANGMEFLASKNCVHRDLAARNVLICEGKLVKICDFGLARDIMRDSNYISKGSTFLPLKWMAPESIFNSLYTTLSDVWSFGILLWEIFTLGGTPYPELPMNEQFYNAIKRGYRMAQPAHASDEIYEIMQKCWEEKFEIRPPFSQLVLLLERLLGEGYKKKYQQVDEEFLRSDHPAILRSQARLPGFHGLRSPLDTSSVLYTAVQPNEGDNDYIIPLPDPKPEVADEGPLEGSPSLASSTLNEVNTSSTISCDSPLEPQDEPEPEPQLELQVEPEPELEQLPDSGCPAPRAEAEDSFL

[8] = target: T3, Proto-oncogene tyrosine-protein kinase receptor Ret; experiment: Inhibition of human RET using KKKVSRSGLYRSPSMPENLNRPR as substrate at 10 uM after 40 mins in presence of [gamma-33P]-ATP by liquid scintillation counting method
[9] = target: T4, Platelet-derived growth factor receptor beta; experiment: Inhibition of human PDGFRb using poly[Glu:Tyr] (4:1) as substrate at 10 uM after 40 mins in presence of [gamma-33P]-ATP by liquid scintillation counting method
[10] = target: Vascular endothelial growth factor receptor 3 (Homo sapiens) (UniProt P35916); experiment: Inhibition of human FLT4 using poly[Glu:Tyr] (4:1) as substrate at 10 uM after 40 mins in presence of [gamma-33P]-ATP by liquid scintillation counting method
Chain of Vascular endothelial growth factor receptor 3 (Homo sapiens) (P35916 whole entry): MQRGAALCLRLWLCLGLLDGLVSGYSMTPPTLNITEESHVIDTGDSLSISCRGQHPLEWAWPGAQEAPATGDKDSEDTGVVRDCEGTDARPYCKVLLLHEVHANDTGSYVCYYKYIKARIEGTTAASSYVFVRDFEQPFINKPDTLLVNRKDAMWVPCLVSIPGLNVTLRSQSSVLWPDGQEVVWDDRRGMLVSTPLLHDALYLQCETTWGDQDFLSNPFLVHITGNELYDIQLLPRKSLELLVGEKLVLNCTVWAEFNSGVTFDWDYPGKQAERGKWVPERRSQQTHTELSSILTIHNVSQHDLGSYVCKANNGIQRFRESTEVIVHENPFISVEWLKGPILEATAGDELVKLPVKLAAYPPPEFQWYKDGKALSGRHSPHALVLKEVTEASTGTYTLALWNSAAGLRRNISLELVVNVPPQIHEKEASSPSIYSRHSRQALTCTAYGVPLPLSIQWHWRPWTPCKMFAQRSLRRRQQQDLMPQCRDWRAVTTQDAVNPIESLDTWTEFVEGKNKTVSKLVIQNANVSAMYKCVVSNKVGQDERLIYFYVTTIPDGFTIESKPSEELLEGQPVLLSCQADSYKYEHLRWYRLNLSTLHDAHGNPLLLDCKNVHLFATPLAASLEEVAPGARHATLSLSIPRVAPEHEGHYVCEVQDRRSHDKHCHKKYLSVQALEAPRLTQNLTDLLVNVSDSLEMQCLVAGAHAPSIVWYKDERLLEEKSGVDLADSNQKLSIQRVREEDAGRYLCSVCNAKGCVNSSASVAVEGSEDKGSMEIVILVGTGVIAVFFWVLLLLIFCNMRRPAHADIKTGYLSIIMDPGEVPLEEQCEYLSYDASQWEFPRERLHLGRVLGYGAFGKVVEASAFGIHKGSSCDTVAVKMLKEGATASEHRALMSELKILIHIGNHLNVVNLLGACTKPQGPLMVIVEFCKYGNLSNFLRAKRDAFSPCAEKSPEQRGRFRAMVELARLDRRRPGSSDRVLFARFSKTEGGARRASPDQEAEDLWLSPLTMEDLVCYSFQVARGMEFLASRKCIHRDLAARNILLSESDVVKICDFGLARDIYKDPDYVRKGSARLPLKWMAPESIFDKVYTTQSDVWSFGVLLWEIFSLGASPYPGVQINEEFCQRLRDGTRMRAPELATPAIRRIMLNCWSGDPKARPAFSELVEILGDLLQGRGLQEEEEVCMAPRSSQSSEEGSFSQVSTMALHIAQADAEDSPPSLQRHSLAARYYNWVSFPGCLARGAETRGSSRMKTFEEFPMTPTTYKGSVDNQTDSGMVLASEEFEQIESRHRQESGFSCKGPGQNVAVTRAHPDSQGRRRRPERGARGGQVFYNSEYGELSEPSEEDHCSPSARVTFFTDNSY

[11] = target: T1, Macrophage colony-stimulating factor 1 receptor; experiment: Inhibition of human FMS using myelin basic protein as substrate after 40 mins in presence of [gamma-33P]-ATP by liquid scintillation counting method
Outline: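 Radiometric filter-binding assay with human FMS (5–10 mU) in 25 mM Tris pH 7.5, 0.02 mM EGTA, 0.66 mg/mL myelin basic protein and 10 mM magnesium acetate, with [γ-33P]ATP (approx. 500 cpm/pmol). Started with Mg-ATP mix and run 40 min at room temperature. Stopped with 3% phosphoric acid, spotted on P30 filtermat, washed in 75 mM phosphoric acid then methanol, scintillation counted.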

GI50 [2] [µM]	Structure (SMILES)	GI50 [1] [µM]	other results
3.2	O=C1CC(c2cccc(NC(=O)Nc3ccc(Cl)c(Cl)c3)c2)=Nc2cscc2N1	11	
	O=C1CC(c2cccc(NC(=O)c3cnc4ccccc4c3)c2)=Nc2cscc2N1	6.87	
2.34	CNC(=O)c1cc(Oc2ccc(NC(=O)Nc3ccc(Cl)c(C(F)(F)F)c3)cc2)ccn1 [SORAFENIB]	3.4	
	O=C1CC(c2ccc(NC(=O)Nc3ccc(Cl)c(Cl)c3)cc2)=Nc2cscc2N1	2.06	
> 30	CN1CCN(c2cc(C(=O)Nc3ccc(C4=Nc5cscc5NC(=O)C4)cc3)cc(C(F)(F)F)c2)CC1	> 30	
	Cc1c(C)c2c(c(C)c1O)CC[C@](C)(C(=O)Nc1cccc(C3=Nc4cscc4NC(=O)C3)c1)O2	> 30	
9.64	O=C1CC(c2cccc(NC(=O)c3cnn(-c4ccccc4)c3C(F)(F)F)c2)=Nc2cscc2N1		
4.55	O=C1CC(c2cccc(NC(=O)Nc3ccc(Cl)cc3)c2)=Nc2cscc2N1	5.04	
3.77	O=C1CC(c2ccc(NC(=O)c3ccccc3-c3ccccc3)cc2)=Nc2cscc2N1	> 30	
	O=C1CC(c2ccc(NC(=O)c3cnn(-c4ccccc4)c3C(F)(F)F)cc2)=Nc2cscc2N1	6.85	
	O=C1CC(c2ccc(NC(=O)c3ccc(Cl)c(C(F)(F)F)c3)cc2)=Nc2cscc2N1	7.85	
> 30	O=C(Cc1c[nH]c2ccccc12)Nc1ccc(C2=Nc3cscc3NC(=O)C2)cc1	> 30	
	CN1CCN(c2cc(C(=O)Nc3cccc(C4=Nc5cscc5NC(=O)C4)c3)cc(C(F)(F)F)c2)CC1	3.04	
4.08	O=C1CC(c2ccc(NC(=O)Nc3ccc(Cl)c(C(F)(F)F)c3)cc2)=Nc2cscc2N1	1.7	
14.3	O=C1CC(c2cccc(NC(=O)Nc3ccc(Cl)c(C(F)(F)F)c3)c2)=Nc2cscc2N1	8.25	
1.03	O=C1CC(c2cccc(NC(=O)c3ccccc3-c3ccccc3)c2)=Nc2cscc2N1	3.25	
	CCN1CCN(Cc2ccc(NC(=O)Nc3ccc(C4=Nc5cscc5NC(=O)C4)cc3)cc2C(F)(F)F)CC1	0.32	inhibition [3]: Active; IC50 [4]: 0.0279 µM; inhibition [5]: Active; IC50 [6]: 0.0716 µM; IC50 [7]: 0.0634 µM; inhibition [8]: Active; inhibition [9]: Active; inhibition [10]: Active; IC50 [11]: 0.00373 µM
2.75	CCN1CCN(Cc2ccc(NC(=O)Nc3cccc(C4=Nc5cscc5NC(=O)C4)c3)cc2C(F)(F)F)CC1	1.82	
	O=C(Cc1ccc(-c2ccccc2)cc1)Nc1ccc(C2=Nc3cscc3NC(=O)C2)cc1	8.7	
	O=C1CC(c2cccc(NC(=O)c3cc(N4CCOCC4)cc(C(F)(F)F)c3)c2)=Nc2cscc2N1	1.98	
	O=C1CC(c2cccc(NC(=O)c3ccc(Cl)c(C(F)(F)F)c3)c2)=Nc2cscc2N1	4.99	
> 30	O=C(Cc1c[nH]c2ccccc12)Nc1cccc(C2=Nc3cscc3NC(=O)C2)c1	> 30	
0.964	O=C1CC(c2ccc(NC(=O)Nc3ccc(Cl)cc3)cc2)=Nc2cscc2N1	3.12	
	CC(=O)N1CCC(C(=O)Nc2ccc(C3=Nc4cscc4NC(=O)C3)cc2)CC1	> 30	
	O=C1CC(c2ccc(NC(=O)c3cc(N4CCOCC4)cc(C(F)(F)F)c3)cc2)=Nc2cscc2N1	3.45	
